Measured values taken from the array DNA melting data of Ke et al. (doi:10.1101/2024.01.08.574731).

Experiments:
[1] = folding enthalpy; higher = less favourable; fluorescence melt of hairpins on a sequencing array, two-state fit; details: sodium 0.088 M
Summary of the method: (§1)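 In 50 mM Na-HEPES pH 8.0 containing 25 mM NaCl, hairpins from the library on a sequenced MiSeq flow cell were imaged for Cy3 fluorescence at 2.5 °C steps up to 60 °C, with Cy3 and quencher oligos annealed. After normalisation to pre-quench Cy3 and to control constructs, two-state fits with bootstrapping gave melting temperature and folding enthalpy. Four replicates were combined by inverse-variance weighting, and fitted temperatures were shifted up by 9.35 °C to match UV melts.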

[2] = melting temperature; fluorescence melt of hairpins on a sequencing array, two-state fit, raised by 9.35 °C to match UV melts; details: sodium 0.088 M
Summary of the method: as §1

Sequence	folding enthalpy [1] [kcal/mol]	Tm [2] [°C]
GTCACGGCGAAAGCCGAC (((..(((....))))))	-6.5	27.9
GCCGCAGGAAACTGCGAC (.(((((....))))).)	-13.1	48.8
GGCTACGAAAGTAAAGCC ((((((....)))..)))	-32.5	50.5
GCTGTCGCGAAAGCGAGC (((..(((....))))))	-8.75	41.8
GCCTATACGAAAGTAGGC (((..(((....))))))	-28.6	48.3
GTAGTCCGAAAGGAATAC (((.(((....))).)))	-37.6	49.7
GACGAGGGAAACTTCGTC (((((.(....).)))))	-40.8	49
GATCTATAGCTAGATC ((((((....))))))	-28.7	36.5
GCTAGGGGAAACCTTGGC ((.(.((....)).).))	-23.8	34.4
GTATAGCGAAAGCTTTAC (((.(((....))).)))	-22	40.9
GATCTCCCCAGAGATC ((((((....))))))	-42.9	55.7
GCATAGGGAAACTTATGC (((((.(....).)))))	-29.2	41.6
GACTTTGCGAAAGCAGTC (((..(((....))))))	-14.4	32.8
GATAAGCGAAAGCTGATC (((.(((....))).)))	-26.3	47.5
GCTTTCGAAAGAATAGC ((((((....))).)))	-23.9	38.2
GAAGTAGGAAACTGCTTC ((((.((....)).))))	-34.4	43.3
GTGAAGGAAACTTCAC ((((((....))))))	-32.5	54.1
GATCAGGGTACTGATC ((((((....))))))	-41	55.5
GAGGCCGAAAGGCAGCTC ((((((....)))..)))	-13.7	50.6
GATGGGGGAAACCCTATC (((.(((....))).)))	-23.4	45
GGAGTTGGAAACGATTCC (((.(.(....).).)))	-19.6	40.8
GATCTTAATTAAGATC ((((((....))))))	-32.1	44.7
GGTGAGAAATCACC (((((....)))))	-27.6	51
GATCGCTATCGCGATC ((((((....))))))	-36.9	67.1

Sequence	folding enthalpy [1] [kcal/mol]	Tm [2] [°C]
GCGGAGGCGAAAGCCCGC (((..(((....))))))	-21.7	66.6
GTTGCCGAAAGGCGTAAC ((((((....)))..)))	-9.66	34.7
GACAAGGGAAACCTTGCC (.(((((....))))).)	-14.8	42
GATCTTACAGAAGATC ((((((....))))))	-31.8	38.4
GATCCTAAATAGGATC ((((((....))))))	-35.8	49.2
GATCAAGTCTTGATC ((((((...))))))	-30.4	46.2
GCCCGTGGAAACACGAGC ((.((((....)))).))	-24	50.8
CTAACTGAAAAGTTAG ((((((....))))))	-23.3	45.9
GCGTTTGACGC ((((...))))	-18.3	57.1
GCACGGCGAAAGCCTCGC ((..(((....)))..))	-16.5	42
GTAGGCGGAAACGCTTAC (((.(((....))).)))	-23.1	48.2
GGTCAACGAAAGTTTACC (((.(((....))).)))	-28.8	42.8
GCGTGGCGAAAGCCGGGC ((..(((....)))..))	-27	64.7
GAAACACGAAAGTGTTC (((.(((....))))))	-12.7	44
GGCAGGGGAAACCTTGCC ((((.((....)).))))	-49.2	55.3
GAAAAAACGAAAGTTTTC (((..(((....))))))	-13.4	30.9
GACCTTGGAAACAAGGTC (((((((....)))))))	-40.6	63
GGACATGGAAACATGTCC (((((((....)))))))	-44.6	64.7
GCGAATGCGAAAGCACGC (((..(((....))))))	-18.9	52.3
GCCTCTGGAAACGGAGGC (((((.(....).)))))	-40.7	57.5
GGCCCGCGAAAGCGCGCC (((.(((....))).)))	-26.5	64.4
GCTCCCGAAAGGGAAAGC ((((((....)))..)))	-16.6	51.7
GATCGCATCCGCGATC ((((((....))))))	-33.4	68.7
GTGTCGGGAAACCGACGC (.(((((....))))).)	-19.8	60.5

Sequence	folding enthalpy [1] [kcal/mol]	Tm [2] [°C]
GATCTACTTCTAGATC ((((((....))))))	-33.5	38.7
GATCGTGGACACGATC ((((((....))))))	-40.2	65.6
GCGGGGCCCGC ((((...))))	-34.8	63.3
GGCGTCGAAAGACCAGCC ((((((....)))..)))	-18.6	50.9
GCCTAGCGAAAGCTGTGC ((..(((....)))..))	-13	41.2
GCCAACGAAAGTTTAGGC ((((((....)))..)))	-28.2	43.8
GAACGACGAAAGTCCTTC (((.(((....))).)))	-14.3	31.3
GTAGACGAAAGTCTTAC ((((((....))).)))	-14.6	38.6
GCTTCAGGAAACTGAGGC ((.((((....)))).))	-37.3	47.7
GAGATTGGAAACAATCTC (((((((....)))))))	-42.2	56.4
GACGGGGCGAAAGCCGTC (((..(((....))))))	-15.6	55.2
GGAATCGGAAACGATTCC (((((((....)))))))	-43.2	66.1
GTCAGACCGAAAGGTGAC (((..(((....))))))	-21.4	44.4
GATCGAAGGTCGATC ((((((...))))))	-25.6	50.9
GGACCACGAAAGTGTTCC (((.(((....))).)))	-24.8	49.4
GAGTCCCGAAAGGGCCTC (((.(((....))).)))	-26.6	52.4
CACGAGAAATCGTG (((((....)))))	-23.5	50.6
GTAACTGGAAACAGCTAC (((.(((....))).)))	-30.1	34.2
GATCCCAAGGGGATC ((((((...))))))	-35.8	66.6
GATCCCTTGGGGGATC ((((((....))))))	-46.9	60.1
GCGTCTTTACGC ((((....))))	-27.9	53.2
GCCATGGGAAACCATAGC ((.((((....)))).))	-25.6	36.5
GAATCAGGAAACTGGTTC (((.(((....))).)))	-31.2	42.6
GCCTACGAAAGTAGTGGC ((((((....)))..)))	-24.3	48.4

Sequence	folding enthalpy [1] [kcal/mol]	Tm [2] [°C]
GTGCGGGGAAACCCGCGC (.(((((....))))).)	-16.1	67.2
GCCCAGCGAAAGCTTAGC ((..(((....)))..))	-8.7	32.8
GAATCAGGAAACTGATCC (.(((((....))))).)	-15.4	32.6
GCTGTTGGAAACAATGGC ((..(((....)))..))	-27.4	39.9
GACGACGAAAGTCGGGTC ((((((....)))..)))	-12.8	64.1
GATCGGTTTCCCGATC ((((((....))))))	-40.4	57.1
GGCAGCGAAAGCTTGCC ((((((....))).)))	-27.1	63.1
GGGGTAGAAATACCCC ((((((....))))))	-34.9	60.4
GAGCGCACGAAAGTGCTC (((..(((....))))))	-8.27	38.1
GATCGTGACAACGATC ((((((....))))))	-38.4	63.5
GTTTCGGGAAACTGAAGC (.(((.(....).))).)	-11.2	37.9
GATGACCGAAAGGTGATC (((.(((....))).)))	-26.9	47.7
GAACCACGAAAGTGATTC (((.(((....))).)))	-23.9	43.7
GCCTCGCGAAAGCCGGGC (((..((....))..)))	-22.5	55.8
GTGGCACGAAAGTGCAC (((.(((....))))))	-11	52.1
GATCAGCTACCTGATC ((((((....))))))	-40	48.9
GCGAAGTGTCGC ((((....))))	-13.9	49.6
GAGACCGAAAGGTTGCTC ((((((....)))..)))	-14.1	36.2
GATCTCTAGTGAGATC ((((((....))))))	-36.9	50.3
GATCCAAAGATGGATC ((((((....))))))	-26.4	44.5
GCTGCGCGAAAGCACGGC ((.(.((....)).).))	-26.6	59.1
